Consider one compound from ChEMBL document CHEMBL4308829, “Design and Synthesis of Novel Positive Allosteric Modulators of α7 Nicotinic Acetylcholine Receptors with the Ability To Rescue Auditory Gating Deficit in Mice” (J Med Chem, 2018).

Structures are written as SMILES. Active and inactive are the calls of the source. No cut-off for these calls is given here.

In general, half-life refers to how long it takes for the measured level to halve. For orientation: Vd/F means the volume of distribution divided by bioavailability. One may read the AUC(0-inf) as the area under the concentration-time curve extrapolated to infinity. The term Cmax denotes the highest concentration seen after dosing. Broadly, the AUC(0-t) is exposure summed from dosing to a finite time, without extrapolation to infinity. The term Emax denotes the size of the effect at its maximum, as opposed to the concentration needed.

Data set [1] can be described thus: Plasma concentration in C57BL/6J mouse at 1 mg/kg, ip after 2 hrs by LC-MS/MS analysis. Format: ADME, organism-based. A digest of the protocol:
(§1)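 C57BL/6J mice given 1 mg/kg i.p. from a 0.4 mg/mL solution in 10% DMSO/50% PEG400/40% SBECD. Plasma and brain taken at 0.5, 2 and 8 h. Samples mixed with internal standard in methanol/acetonitrile (1:1), centrifuged and diluted 10x in methanol:water with 0.1% FA, then measured by HPLC-MS-MS. n = 3; ratio is brain over plasma concentration.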

A short description of data set [2]: Drug uptake in C57BL/6J mouse brain at 1 mg/kg, ip after 0.5 hrs by LC-MS/MS analysis. The data set is classed as ADME, organism-based. To be noted: read-out: Drug uptake. A digest of the protocol: as §1
The nature of data set [3]: Ratio of drug level in C57BL/6J mouse brain to plasma at 1 mg/kg, ip after 0.5 hrs by LC-MS/MS analysis. The data set is classed as ADME, organism-based. The following applies: read-out: BPR. A digest of the protocol: as §1
Data set [4] is described as follows: Half life in rat at 60 mg/kg, po by LC-MS/MS analysis. To be noted: in vivo. The data set is classed as ADME, organism-based. An outline of the steps:
(§2)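 Rat plasma stored at -20 °C, spiked with internal standard, protein-precipitated with methanol, centrifuged and filtered before LC-MS/MS. C18 column at 40 °C, acetonitrile/0.1% formic acid (80:20) isocratic at 0.5 mL/min. Positive ESI with MRM m/z 400.0->129.9. Parameters taken per rat by non-compartmental analysis, n = 3.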

The nature of data set [5]: Apparent volume of distribution during terminal phase in rat at 60 mg/kg, po by LC-MS/MS analysis. The data set is classed as ADME, organism-based. To be noted: in vivo. An outline of the steps:
as §2

The nature of data set [6]: Ratio of drug level in C57BL/6J mouse brain to plasma at 1 mg/kg, ip after 8 hrs by LC-MS/MS analysis. The following applies: read-out: BPR. Format: ADME, organism-based. An outline of the steps:
as §1

The target in data set [7] is T1, Neuronal acetylcholine receptor subunit alpha-7 (Homo sapiens, UniProt P36544). Kind of data set: Positive allosteric modulation of human alpha7 nAChR expressed in Xenopus laevis oocytes assessed as increase in acetylcholine-induced channel current at -90 mV holding potential preincubated for 2 mins followed by co-application with acetylcholine for 10 secs by two-electrode voltage clamp method. Format: cell-based. (In general: Two-electrode voltage clamp holds a large cell at a set potential and records current.)

A short description of data set [8]: AUCinfinity in rat at 3 mg/kg, iv by LC-MS/MS analysis. Format: ADME, organism-based. Further details: dose 3 mg/kg, route intravenous, time infinity. The following applies: in vivo. A digest of the protocol: as §2
Data set [9] concerns Mus musculus. Kind of data set: Anti-schizophrenic activity in C57BL/6J mouse assessed as protection against MK-801-induced auditory gating deficit by measuring prepulse inhibition impairment at 0.3 mg/kg, ip at 8 to 16 dB prepulse intensity (reference value: 11%). Format: functional. Further details: scale not given: the % may be the effect or the level left.
The nature of data set [10]: Plasma concentration in C57BL/6J mouse at 1 mg/kg, ip after 8 hrs by LC-MS/MS analysis. Format: ADME, organism-based. A digest of the protocol:
as §1

Data set [11] concerns the target Neuronal acetylcholine receptor; alpha4/beta2 (Rattus norvegicus) (UniProt P09483+P12390). Put plainly: Positive allosteric modulation of rat alpha4beta2 nAChR expressed in Xenopus laevis oocytes assessed as increase in acetylcholine-induced channel current at 10 uM at -90 mV holding potential by two-electrode voltage clamp method. Format: cell-based. An outline of the steps:
(§3)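 Rat α3β4 or α4β2 subunit cRNAs (~2 ng total, 1:1) injected into oocytes, which were kept at 16 °C in ND96. Two-electrode voltage clamp at -90 mV, 24-72 h post-injection, in Ringer's containing atropine at room temperature.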

The nature of data set [12]: Apparent volume of distribution in rat at 3 mg/kg, iv by LC-MS/MS analysis. Format: ADME, organism-based. To be noted: in vivo. A digest of the protocol:
as §2

The target in data set [13] is Neuronal acetylcholine receptor; alpha3/beta4 (Rattus norvegicus) (UniProt P04757+P12392). Kind of data set: Positive allosteric modulation of rat alpha3beta4 nAChR expressed in Xenopus laevis oocytes assessed as increase in acetylcholine-induced channel current at 10 uM at -90 mV holding potential by two-electrode voltage clamp method. Format: cell-based. An outline of the steps: as §3

A short description of data set [14]: Cmax in rat at 60 mg/kg, po by LC-MS/MS analysis. The data set is classed as ADME, organism-based. More on the design: dose 60 mg/kg, route oral. The following applies: in vivo. An outline of the steps: as §2
Data set [15] is described as follows: Plasma concentration in C57BL/6J mouse at 1 mg/kg, ip after 0.5 hrs by LC-MS/MS analysis. Format: ADME, organism-based. A digest of the protocol:
as §1

Data set [16] has as its target T2, 5-hydroxytryptamine receptor 3A (Homo sapiens) (UniProt P46098).
T2 sequence (whole entry): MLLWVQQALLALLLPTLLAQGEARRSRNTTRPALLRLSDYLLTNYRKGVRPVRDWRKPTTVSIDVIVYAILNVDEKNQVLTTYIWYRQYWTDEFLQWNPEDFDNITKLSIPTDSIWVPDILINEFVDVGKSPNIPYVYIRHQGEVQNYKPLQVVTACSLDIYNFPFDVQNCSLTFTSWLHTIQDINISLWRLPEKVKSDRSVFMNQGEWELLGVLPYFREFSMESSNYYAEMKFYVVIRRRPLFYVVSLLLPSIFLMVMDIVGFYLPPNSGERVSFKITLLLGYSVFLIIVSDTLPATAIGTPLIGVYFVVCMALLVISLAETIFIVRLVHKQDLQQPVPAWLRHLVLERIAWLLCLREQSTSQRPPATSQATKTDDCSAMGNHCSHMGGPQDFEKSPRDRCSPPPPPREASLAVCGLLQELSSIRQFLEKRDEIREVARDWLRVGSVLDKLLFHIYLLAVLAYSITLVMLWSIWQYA
Put plainly: Positive allosteric modulation of human 5-HT3A receptor expressed in Xenopus laevis oocytes assessed as increase in 5-HT-induced channel current at 10 uM at -90 mV holding potential by two-electrode voltage clamp method. The data set is classed as cell-based.

Data set [17] can be described thus: AUCinfinity in rat at 60 mg/kg, po by LC-MS/MS analysis. Format: ADME, organism-based. More on the design: dose 60 mg/kg, time infinity, route oral. The following applies: in vivo. An outline of the steps: as §2
Data set [18] deals with Mus musculus. Kind of data set: Anti-schizophrenic activity in ip dosed C57BL/6J mouse assessed as protection against MK-801-induced auditory gating deficit by measuring reduction in prepulse inhibition impairment at 8 to 16 dB prepulse intensity. The data set is classed as functional, organism-based.
A short description of data set [19]: Drug uptake in C57BL/6J mouse brain at 1 mg/kg, ip after 2 hrs by LC-MS/MS analysis. Format: ADME, organism-based. To be noted: read-out: Drug uptake. An outline of the steps: as §1
Data set [20] in a line: AUClast in rat at 3 mg/kg, iv by LC-MS/MS analysis. The data set is classed as ADME, organism-based. The following applies: in vivo. More on the design: dose 3 mg/kg, time 0 - last, route intravenous. An outline of the steps: as §2
Data set [21] concerns the target Glutamate NMDA receptor; Grin1/Grin2b (Rattus norvegicus) (UniProt P35439+Q00960). Put plainly: Positive allosteric modulation of rat GluN1/GluN2B receptor expressed in Xenopus laevis oocytes assessed as increase in glycine/glutamate-induced channel current 10 uM by two-electrode voltage clamp method. Format: cell-based.
Data set [22] addresses T1, Neuronal acetylcholine receptor subunit alpha-7. Put plainly: Positive allosteric modulation of human alpha7 nAChR expressed in Xenopus laevis oocytes assessed as increase in acetylcholine-induced channel current by measuring maximum efficacy of acetylcholine at 10 uM at -90 mV holding potential preincubated for 2 mins followed by co-application with acetylcholine for 10 secs by two-electrode voltage clamp method (reference value: 109 +/- 2%). The data set is classed as cell-based.

Data set [23] deals with Mus musculus. Kind of data set: Anti-schizophrenic activity in C57BL/6J mouse assessed as protection against MK-801-induced auditory gating deficit by measuring prepulse inhibition impairment at 0.1 mg/kg, ip at 8 to 16 dB prepulse intensity (reference value: 11%). Format: functional. More on the design: scale not given: the % may be the effect or the level left.

T1 sequence (P36544 whole entry): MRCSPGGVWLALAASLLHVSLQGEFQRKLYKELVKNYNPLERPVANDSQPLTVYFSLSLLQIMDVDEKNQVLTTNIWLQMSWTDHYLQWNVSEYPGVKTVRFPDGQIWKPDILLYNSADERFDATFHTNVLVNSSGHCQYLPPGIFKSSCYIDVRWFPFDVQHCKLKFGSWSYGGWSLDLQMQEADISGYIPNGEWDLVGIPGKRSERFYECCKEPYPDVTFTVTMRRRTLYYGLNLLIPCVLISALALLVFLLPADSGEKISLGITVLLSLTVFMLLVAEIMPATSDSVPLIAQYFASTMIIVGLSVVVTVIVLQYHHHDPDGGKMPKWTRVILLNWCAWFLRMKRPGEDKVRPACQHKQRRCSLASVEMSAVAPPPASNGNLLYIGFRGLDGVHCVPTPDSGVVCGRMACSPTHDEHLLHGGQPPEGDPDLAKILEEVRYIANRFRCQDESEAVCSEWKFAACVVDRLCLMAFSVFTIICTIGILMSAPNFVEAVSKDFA

Consider `Cc1cccc(Cl)c1-n1cnc2nc(SCc3ccccc3)sc2c1=O`, for which the concentration at 2 h in [1] is 9.8 ng/mL; in data set [19], 26.3 ng/g. Further, the results for the concentration at 0.5 h in data set [2] and in data set [15] were 84.7 ng/g and 34.3 ng/mL, respectively. The Kp at 0.5 h in [3] worked out at 2.5. The same compound had a half-life in data set [4] of 7.4 h. In addition, the Vd/F in [5] was 0.6 L/kg. Besides, in data set [6], the Kp at 8 h is 2.3. The Activity entry in data set [7] was “Dose-dependent effect”; in the data set on Mus musculus [9], 26%; with Mus musculus [18], “Dose-dependent effect”; in the data set with Mus musculus [23], 22%. For the same compound, the figures for the AUC(0-inf) in data set [8] and in data set [17] were 680 ng·h/mL and 1100 ng·h/mL, respectively. The compound also yielded a concentration at 8 h in [10] of 0.9 ng/mL. In addition, the result in [11], in [13], in [16] and in data set [21] was inactive. In addition, in data set [12], the Vd turned out to be 0.069 L/kg. The compound further returned a Cmax in data set [14] of 200 ng/mL. In addition, the AUC(0-t) in data set [20] was 600 ng·h/mL. Besides, the maximal response (Emax) in data set [22] stood at 1540%.
